Data published in PubChem BioAssay AID623890 (Vanderbilt Specialized Chemistry Center, 2012).

Target: Metabotropic glutamate receptor 5 (Rattus norvegicus) (UniProt P31424)
Assay: off-target activity at rat mGlu5, profiling panel, selectivity assay for mGlu4 lead optimization, cell-based, calcium flux, Fluo-4 (AID 623890)
Conditions: rat mGlu5 cells, Fluo-4 calcium flux, glutamate CRC shift, at 10 µM
In short: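 Measure: peak post-agonist fluorescence rise, normalized to baseline and pre-agonist point, four-parameter logistic fit; material: rat mGlu5-expressing cells loaded with Fluo-4 AM calcium dye; probe or stimulus: glutamate as agonist, added after compound; incubation: compound about 2.5 min before glutamate, then roughly 3 min signal recording; detection: Fluo-4 calcium fluorescence, ex 470/em 540 nm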

Chain of Metabotropic glutamate receptor 5 (Rattus norvegicus) (P31424 whole entry, looked up): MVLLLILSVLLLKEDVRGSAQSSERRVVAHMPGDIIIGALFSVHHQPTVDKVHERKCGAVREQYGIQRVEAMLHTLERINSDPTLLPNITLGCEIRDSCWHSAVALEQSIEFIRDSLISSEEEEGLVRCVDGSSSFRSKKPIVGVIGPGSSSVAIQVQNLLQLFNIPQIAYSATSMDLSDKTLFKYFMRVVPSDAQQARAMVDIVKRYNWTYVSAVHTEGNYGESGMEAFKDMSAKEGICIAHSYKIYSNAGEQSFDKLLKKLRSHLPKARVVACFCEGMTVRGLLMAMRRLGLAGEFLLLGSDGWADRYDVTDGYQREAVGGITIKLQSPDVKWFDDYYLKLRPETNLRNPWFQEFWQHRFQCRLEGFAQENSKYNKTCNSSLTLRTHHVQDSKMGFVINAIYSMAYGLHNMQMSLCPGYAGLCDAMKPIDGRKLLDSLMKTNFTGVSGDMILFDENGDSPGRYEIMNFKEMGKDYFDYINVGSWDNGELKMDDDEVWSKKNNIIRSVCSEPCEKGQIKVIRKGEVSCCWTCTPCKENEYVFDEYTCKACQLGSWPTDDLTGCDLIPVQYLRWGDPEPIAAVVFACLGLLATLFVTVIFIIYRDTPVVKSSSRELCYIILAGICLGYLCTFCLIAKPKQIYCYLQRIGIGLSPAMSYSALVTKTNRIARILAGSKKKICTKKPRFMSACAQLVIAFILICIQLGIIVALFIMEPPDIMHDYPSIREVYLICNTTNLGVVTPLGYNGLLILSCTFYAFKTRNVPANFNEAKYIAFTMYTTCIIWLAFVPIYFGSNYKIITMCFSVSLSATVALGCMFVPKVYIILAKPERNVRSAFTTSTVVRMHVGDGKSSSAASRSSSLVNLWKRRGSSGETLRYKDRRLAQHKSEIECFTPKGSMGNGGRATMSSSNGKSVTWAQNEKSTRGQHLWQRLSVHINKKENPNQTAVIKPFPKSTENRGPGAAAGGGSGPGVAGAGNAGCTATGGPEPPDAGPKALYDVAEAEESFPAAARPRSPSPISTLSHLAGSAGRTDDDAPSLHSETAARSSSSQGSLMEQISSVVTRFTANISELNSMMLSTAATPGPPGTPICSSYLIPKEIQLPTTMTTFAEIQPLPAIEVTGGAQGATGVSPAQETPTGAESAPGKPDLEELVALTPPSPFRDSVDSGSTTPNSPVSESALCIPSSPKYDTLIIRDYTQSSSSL

fold shift of glutamate EC50: 0.304 | max response (measured here: glutamate max response with compound): 74%
SMILES: O=C(Nc1cccc(Cl)c1)c1ccccn1
